The test system of assay [1] is Staphylococcus aureus. Put plainly: Bactericidal activity against methicillin-resistant Staphylococcus aureus subsp. aureus Rosenbach 1884. The format is functional. An outline of the steps: (§1)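 In vitro testing against MRSA by standard techniques, following the Spanish Society of Clinical Microbiology and Infectious Diseases (SEIMC) recommended protocol. MIC and MBC were determined, with concentrations compared in double (twofold) dilution steps.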

Assay [2] concerns Staphylococcus aureus. The experiment in a line: Antibacterial activity against methicillin-resistant Staphylococcus aureus subsp. aureus Rosenbach 1884. The class given is functional. The method, boiled down: as §1

These results are taken from ChEMBL document CHEMBL4190280, “Topological pattern for the search of new active drugs against methicillin resistant Staphylococcus aureus” (2017).

≈ marks a conversion by molar mass, not a printed value.

As a reminder, the MBC is the lowest tested concentration that kills the bacteria rather than only halting them. Higher therefore signals less potent killing. As usually defined, the MIC is the smallest concentration in the dilution series that meets the test's criterion for growth inhibition. In turn, `Nc1nnc(-c2cccc(Cl)c2Cl)c(N)n1` [LAMOTRIGINE] displayed an MBC with Staphylococcus aureus [1] above 512 µg/mL. The MIC in the assay with Staphylococcus aureus [2] is above 512 µg/mL.

As for `COc1cc2c(cc1OC)CN(c1cc3c(cc1F)c(=O)c(C(=O)O)cn3C1CC1)CC2`, the MBC in the assay with Staphylococcus aureus [1] came out at 128 µg/mL (≈ 292 µM). This compound showed a minimum inhibitory concentration (MIC) in the assay with Staphylococcus aureus [2] of 1 µg/mL (≈ 2.28 µM).

`CC1(C)[C@H](C(=O)O[C@H](C#N)c2cccc(Oc3ccccc3)c2)[C@@H]1/C=C(\Cl)C(F)(F)F` [GAMMA-CYHALOTHRIN]: the MBC against Staphylococcus aureus [1] was above 512 µg/mL. The compound also had an MIC with Staphylococcus aureus [2] above 512 µg/mL.

In turn, `O=C(O)c1cn(C2CC2)c2cc(N3CCNCC3)c(F)cc2c1=O` [CIPROFLOXACIN] showed an MBC in the assay with Staphylococcus aureus [1] of 256 µg/mL (≈ 773 µM). This compound gave an MIC against Staphylococcus aureus [2] of 0.5 µg/mL (≈ 1.51 µM).

`Cc1nccn1-c1cc2c(cc1F)c(=O)c(C(=O)O)cn2C1CC1`: the MBC in the assay with Staphylococcus aureus [1] was above 512 µg/mL. In the assay with Staphylococcus aureus [2], inhibition of growth (MIC) required 32 µg/mL (≈ 97.8 µM).

As for `CN(Cc1cccc2ccccc12)c1cc2c(cc1F)c(=O)c(C(=O)O)cn2C1CC1`, in the assay on Staphylococcus aureus [1], the MBC was determined as 128 µg/mL (≈ 307 µM). It took 1 µg/mL (≈ 2.4 µM) to inhibit growth with Staphylococcus aureus [2] (MIC).

In the case of `O=C(O)c1cn(C2CC2)c2cc(Cl)c(F)cc2c1=O`, the MBC against Staphylococcus aureus [1] came to 512 µg/mL (≈ 1820 µM). The MIC with Staphylococcus aureus [2] amounted to 32 µg/mL (≈ 114 µM).

As to `CO[C@@]12[C@H](COC(N)=O)C3=C(C(=O)C(C)=C(N)C3=O)N1C[C@@H]1N[C@@H]12` [MITOMYCIN], the MBC against Staphylococcus aureus [1] is 4 µg/mL (≈ 12 µM). For the same compound, the MIC against Staphylococcus aureus [2] was 0.5 µg/mL (≈ 1.5 µM).

Take `O=C(O)c1cn(C2CC2)c2cc(F)c(F)cc2c1=O`: the MBC in the assay with Staphylococcus aureus [1] was above 512 µg/mL. This compound also had an MIC with Staphylococcus aureus [2] of 64 µg/mL (≈ 241 µM).
